PubChem BioAssay
Unmarked numbers belong to inactive results. Records with an inconclusive call do not appear. The source made the active and inactive calls.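 How the source made its calls, unless noted: active means cell viability at or below a set limit in both duplicate runs, the limit being the all-compound median minus 4 SD (cut at about 23% in these data, passing the limit was not always enough); inconclusive means no clear call, values can overlap the other calls; inactive means the rest.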

Experiments:
[1] = S. cerevisiae growth inhibition in permissive medium (OD615), pilot counter-assay for S. cerevisiae lifespan shortening project, permissive growth control (AID 705;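 active means growth inhibition above 25% in both replicates, a cutoff set 3 SD above the mean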); conditions: OD615, 24 h, at 10 µM, hits give high values
Summary of the method: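 Timing: 24 h exposure, 30 °C / Material: Saccharomyces cerevisiae strain carrying genetically modified DeaD replicative-lifespan system / Signal: OD at 615 nm / Compound: 10 µM single dose, 0.25% DMSO / Medium: SC raffinose/galactose permissive medium / Evaluation: reduction in yeast growth (OD615)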

[2] = S. cerevisiae growth inhibition in restrictive medium, OD615, pilot screen, restrictive growth control, yeast lifespan reduction project (AID 706;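 active means growth inhibition above a set limit, 3 SD over mean compound inhibition, in both replicates, cut at about 43% in these data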;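 further: modified DeaD lifespan yeast strain shifted to restrictive glucose medium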); conditions: OD615, 48 h, at 10 µM, hits give high values
Summary of the method: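 System: Engineered S. cerevisiae DeaD strain | Detection: OD615 | Buffer or medium: CSMM-D glucose medium | Doses: 10 µM compound, 0.25% DMSO | Timing: 4 h pre-growth plus 48 h compound exposure, 30 °C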

[3] = doxorubicin toxicity protection in MRP-1 cells – H69AR cells, CellTiter-Glo, duplicate, MRP-1 activator project, pilot screen (AID 807;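 active means viability increase at or above a cutoff of the median across tested compounds plus 3 SD, cut at about 8.5% in these data, passing the limit was not always enough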;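 further: compound pretreatment 18-22 h then 72 h combined with doxorubicin; 0% = doxorubicin alone and 100% = vehicle without doxorubicin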); conditions: H69AR viability with doxorubicin, CellTiter-Glo luminescence; at 10 µM; hits give high values
[4] = viability of HCT116 without oncogenic beta-catenin – human colon tumor cells, pilot screen (AID 823); conditions: HCT116 beta-catenin knockout viability, CellTiter-Glo, 60 h; at 10 µM; hits give low values;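 further: 0% = wells killed by 20 µM Hyamine and 100% = untreated DMSO cell wells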
[5] = viability of PTEN-null HCT116 cells – cell-based, HCT116 clonal line, CellTiter-Glo, pilot screen (AID 824;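 active means viability at or below 27.92% in each of two runs, the all-compound median minus 4 SD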;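 further: 0% = 20 µM Hyamine control and 100% = vehicle cell control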); conditions: HCT116 PTEN-deleted viability, 60 h, at 10 µM, hits give low values
[6] = RAM pathway blockade in budding yeast – dse1pr::URA3 reporter, 5-FOA selection, pilot screen (AID 869;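 active means inhibition over a set limit, the all-compound mean plus 3 SD, in both replicate runs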;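 further: 0% = DMSO wells with no growth and 100% = 10 µM 1-NA-PP1 with full growth; RAM network block rescues cells from 5-FOA so hits raise OD615 growth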); conditions: S. cerevisiae dse1pr::URA3 5-FOA growth, OD615, 2 d; at 10 µM; hits give high values; strain carries analog-sensitive mutant Cbk1 kinase
[7] = RAM signaling pathway blockade in yeast – S. cerevisiae, Pdr1DBD-CYC8 efflux-inhibited sensitized strain, primary screen (AID 1298;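 active means RAM network inhibition above 8.4% in each of two replicates, 3 SD over the compound average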;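 further: 0% = DMSO untreated cells without growth and 100% = 10 µM 1-NA-PP1 full growth; higher means more yeast growth rescued from 5-FOA killing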); conditions: S. cerevisiae cbk1-as DSE1-URA3 strain, 5-FOA growth OD615, 2 d; at 50 µM; hits give high values

SMILES	growth inhibition [1]	growth inhibition [2]	viability increase [3]	viability [4]	viability [5]	inhibition [6]	RAM network inhibition [7]
COc1cccc(-c2nc(CS(=O)CC(=O)O)c(C)o2)c1 (stereo unspecified)	-1.73%	2.52%	-0.27%	99.9%	99.5%	1.31%	4.89%
Cc1nc(N2CCCCC2)c2sc(=S)n(C)c2n1	-7.24%	7.63%	1.13%	82.2%	81.9%	0.955%	2.15%
Cc1c(NC(=O)c2ccco2)cccc1-c1nc2cccnc2s1	1.62%	-4.21%	-4.21%	97.4%	95.5%	2.2%	5.74%
CCOC(=O)c1ccc(NC(=O)CSc2nc3c(c(=O)n2-c2ccccc2OC)SCC3)cc1	-1.49%	-14.6%	-2.33%	85.7%	81.4%	1.34%	3.9%
CCOc1ccc(-n2c(SCC(=O)Nc3nccs3)nc3c(c2=O)SCC3)cc1	-7.92%	-5.48%	-0.41%	104%	98.3%	3.15%	4.65%
CC1CCCN(C(=O)CNC(=O)Cn2ccc3ccccc3c2=O)C1 (stereo unspecified)	-10.8%	-1.01%	-1.73%	99.5%	94.5%	2.08%	2.25%
N#C/C(=C(/O)CN1C(=O)c2ccccc2C1=O)c1nc2ccccc2[nH]1	-9.93%	-4.08%	0.55%	100%	94.4%	4.51%	4.04%
COc1ccc(OC)c(CCNC(=O)C2CCN(c3nnc(-n4cccc4)s3)CC2)c1	-7.79%	-20.5%	-4.48%	85.2%	81.9%	4.26%	7.35%
Cc1c(NS(=O)(=O)CC23CCC(CC2=O)C3(C)C)c(=O)n(-c2ccccc2)n1C (stereo unspecified)	5.19%	-4.44%	-2.6%	99.5%	96.4%	2.22%	3.5%
Cc1ccc(C)c(C(=O)CSc2n[nH]c(C)n2)c1	0.045%	11.3%	-0.91%	102%	102%	1.77%	1.5%
O=C(Nc1ccccc1)c1ccc(S(=O)(=O)N2CCCCC2)cc1	3.41%	-0.37%	0.95%	97.8%	82.5%	0.395%	2.23%
CCOC(=O)C1CCCN(C(=O)Cn2sc3nc(C)cc(C)c3c2=O)C1 (stereo unspecified)	18.4%	29.4%	-8.04%	3.38% (active)	12.6% (active)	1.51%	2.71%
Cn1c(=O)oc2cc(S(=O)(=O)N3CCC(C(=O)NCc4cccs4)CC3)ccc21	-3.54%	4.04%	-0.3%	95.1%	90.2%	0.335%	1.5%
O=C(Nc1ccccc1Cl)c1ccc2c(c1)N(Cc1ccc(F)cc1)C(=O)CS2=O (stereo unspecified)	-5.36%	-7.24%	1.1%	83.3%	72.5%	3.9%	3.95%
O=C(NC1CCS(=O)(=O)C1)c1ccccc1C(=O)c1ccccc1 (stereo unspecified)	-15.2%	-9.07%	-0.35%	102%	99.1%	2.46%	9.61%
COc1ccc(OC)c(NC(=O)Nc2nnc(N3CCC(C)CC3)s2)c1	-10.7%	-9.16%	0.87%	93.1%	92.7%	1.01%	2.27%
COc1ccccc1-c1c(C#N)c(SCC(=O)N2CCCC2)nc(C)c1C(N)=O	-2.97%	-7.78%	-0.18%	101%	98.2%	1.73%	1.04%
Cc1ccc(C(=O)NCCCn2ccnc2)o1	-1.7%	-6.83%	0.23%	101%	97.8%	-0.265%	3.73%
